Here are results for eight molecules from ChEMBL document CHEMBL1122887, “Structure-activity studies on the N-terminal region of growth hormone releasing factor” (1985).

The test system of test [1] is Rattus norvegicus. The test is described as follows: Effect on plasma growth hormone in anesthetized rat at a dose of 32 ug/100 g of body weight. It counts as functional. The procedure, abridged:
(§1)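 Male Charles River rats (175–350 g) anesthetized with sodium pentobarbital (6 mg/100 g body wt); 30 min later, 6–9 per group received a single subcutaneous 0.5-mL injection of saline, GRF(1-29)NH₂ reference, or one of two analogue doses. Jugular vein blood was drawn 15 min post-injection, and plasma GH was measured by radioimmunoassay, reported as ng/mL ± SE.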

Test [2] has as its system Rattus norvegicus. Put plainly: Percent growth hormone releasing activity in anesthetized rat relative to hpGRF (1-29)NH2. In kind it is functional. The procedure, abridged:
(§2)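 In pentobarbital-anesthetized male Charles River rats (6–9/group), two subcutaneous analogue doses and GRF(1-29)NH₂ reference doses were given. Plasma GH was measured by radioimmunoassay in jugular blood taken 15 min post-injection. Relative potency with 95% confidence limits came from a four-point assay design by Pugsley's method. Not active means no activity at the doses tested.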

Test [3] concerns Rattus norvegicus. Put plainly: Effect on plasma growth hormone in anesthetized rat at a dose of 16 ug/100 g of body weight. In kind it is functional. The procedure, abridged:
as §1

Test [4] relates to Rattus norvegicus. Put plainly: Effect on plasma growth hormone in anesthetized rat at a dose of 20 ug/100 g of body weight. It counts as functional. In outline:
as §1

Test [5] deals with Rattus norvegicus. Put plainly: Percent growth hormone releasing activity in anesthetized rat relative to hpGRF (1-29)NH2; Not active. In kind it is functional, organism-based. In outline: as §2
Test [6] has as its system Rattus norvegicus. Put plainly: Effect on plasma growth hormone in anesthetized rat at a dose of 10 ug/100 g of body weight. It counts as functional. In outline:
as §1

The test system of test [7] is Rattus norvegicus. The test is described as follows: Effect on plasma growth hormone in anesthetized rat at a dose of 5 ug/100 g of body weight. In kind it is functional. In outline:
as §1

Test [8] concerns Rattus norvegicus. Put plainly: Effect on plasma growth hormone in anesthetized rat at a dose of 4 ug/100 g of body weight. In kind it is functional. In outline: as §1
Test [9] deals with Rattus norvegicus. Put plainly: Effect on plasma growth hormone in anesthetized rat at a dose of 25 ug/100 g of body weight. It counts as functional. In outline: as §1
Test [10] relates to Rattus norvegicus. The test is described as follows: Effect on plasma growth hormone in anesthetized rat at a dose of 3 ug/100 g of body weight. In kind it is functional. The procedure, abridged: as §1
Test [11] deals with Rattus norvegicus. The test is described as follows: Effect on plasma growth hormone in anesthetized rat at a dose of 1.2 ug/100 g of body weight. In kind it is functional. In outline:
as §1

The subject of test [12] is Rattus norvegicus. Put plainly: Effect on plasma growth hormone in anesthetized rat at a dose of 0.62 ug/100 g of body weight. It counts as functional. The procedure, abridged: as §1
Test [13] concerns Rattus norvegicus. Put plainly: Effect on plasma growth hormone in anesthetized rat at a dose of 0.25 ug/100 g of body weight. In kind it is functional. The procedure, abridged:
as §1

Activity calls are given as the source filed them.

As for `CC[C@H](C)[C@H](NC(=O)[C@H](C)NC(=O)[C@H](CC(=O)O)NC(=O)[C@@H](C)NC(=O)[C@@H](Cc1ccc(O)cc1)NC(C)=O)C(=O)N[C@@H](Cc1ccccc1)C(=O)N[C@H](C(=O)N[C@@H](CC(N)=O)C(=O)N[C@@H](CO)C(=O)N[C@@H](Cc1ccc(O)cc1)C(=O)N[C@@H](CCCN=C(N)N)C(=O)N[C@@H](CCCCN)C(=O)N[C@H](C(=O)N[C@@H](CC(C)C)C(=O)NCC(=O)N[C@@H](CCC(N)=O)C(=O)N[C@@H](CC(C)C)C(=O)N[C@@H](CO)C(=O)N[C@@H](C)C(=O)N[C@@H](CCCN=C(N)N)C(=O)N[C@@H](CCCCN)C(=O)N[C@@H](CC(C)C)C(=O)N[C@@H](CC(C)C)C(=O)N[C@@H](CCC(N)=O)C(=O)N[C@@H](CC(=O)O)C(=O)N[C@H](C(=O)N[C@@H](CCSC)C(=O)N[C@@H](CO)C(=O)N[C@@H](CCCN=C(N)N)C(N)=O)[C@@H](C)CC)C(C)C)[C@@H](C)O` (stereo in doubt; 19), the Activity in the test with Rattus norvegicus [1] was found to be 2378 ng/mL; in the test with Rattus norvegicus [2], 52%; with Rattus norvegicus [3], 504 ng/mL.
Molecule `CC[C@H](C)[C@H](NC(=O)[C@H](C)NC(=O)[C@H](CC(=O)O)NC(=O)[C@H](C)NC(=O)[C@@H](N)Cc1ccc(O)cc1)C(=O)N[C@@H](Cc1ccccc1)C(=O)N[C@H](C(=O)N[C@@H](CC(N)=O)C(=O)N[C@@H](CO)C(=O)N[C@@H](Cc1ccc(O)cc1)C(=O)N[C@@H](CCCN=C(N)N)C(=O)N[C@@H](CCCCN)C(=O)N[C@H](C(=O)N[C@@H](CC(C)C)C(=O)NCC(=O)N[C@@H](CCC(N)=O)C(=O)N[C@@H](CC(C)C)C(=O)N[C@@H](CO)C(=O)N[C@@H](C)C(=O)N[C@@H](CCCN=C(N)N)C(=O)N[C@@H](CCCCN)C(=O)N[C@@H](CC(C)C)C(=O)N[C@@H](CC(C)C)C(=O)N[C@@H](CCC(N)=O)C(=O)N[C@@H](CC(=O)O)C(=O)N[C@H](C(=O)N[C@@H](CCSC)C(=O)N[C@@H](CO)C(=O)N[C@@H](CCCN=C(N)N)C(N)=O)[C@@H](C)CC)C(C)C)[C@@H](C)O` registered an Activity in the test with Rattus norvegicus [4] of 1781 ng/mL.
In the case of `CC[C@H](C)[C@H](NC(=O)[C@H](C)NC(=O)[C@H](CC(=O)O)NC(=O)[C@@H](Cc1ccccc1)NC(=O)[C@H](Cc1ccc(O)cc1)NC(C)=O)C(=O)N[C@@H](Cc1ccccc1)C(=O)N[C@H](C(=O)N[C@@H](CC(N)=O)C(=O)N[C@@H](CO)C(=O)N[C@@H](Cc1ccc(O)cc1)C(=O)N[C@@H](CCCN=C(N)N)C(=O)N[C@@H](CCCCN)C(=O)N[C@H](C(=O)N[C@@H](CC(C)C)C(=O)NCC(=O)N[C@@H](CCC(N)=O)C(=O)N[C@@H](CC(C)C)C(=O)N[C@@H](CO)C(=O)N[C@@H](C)C(=O)N[C@@H](CCCN=C(N)N)C(=O)N[C@@H](CCCCN)C(=O)N[C@@H](CC(C)C)C(=O)N[C@@H](CC(C)C)C(=O)N[C@@H](CCC(N)=O)C(=O)N[C@@H](CC(=O)O)C(=O)N[C@H](C(=O)N[C@@H](CCSC)C(=O)N[C@@H](CO)C(=O)N[C@@H](CCCN=C(N)N)C(N)=O)[C@@H](C)CC)C(C)C)[C@@H](C)O`, the outcome in the test with Rattus norvegicus [5] was inactive. In addition, the values for the Activity in the test with Rattus norvegicus [6] and in the test on Rattus norvegicus [7] were 422 ng/mL and 475 ng/mL, respectively.
Consider `CC[C@H](C)[C@H](NC(=O)[C@H](C)NC(=O)[C@H](CC(=O)O)NC(=O)[C@H](C)NC(=O)[C@@H](N)Cc1ccc(O)cc1)C(=O)N[C@@H](Cc1ccccc1)C(=O)N[C@H](C(=O)N[C@H](CC(N)=O)C(=O)N[C@@H](CO)C(=O)N[C@@H](Cc1ccc(O)cc1)C(=O)N[C@@H](CCCN=C(N)N)C(=O)N[C@@H](CCCCN)C(=O)N[C@H](C(=O)N[C@@H](CC(C)C)C(=O)NCC(=O)N[C@@H](CCC(N)=O)C(=O)N[C@@H](CC(C)C)C(=O)N[C@@H](CO)C(=O)N[C@@H](C)C(=O)N[C@@H](CCCN=C(N)N)C(=O)N[C@@H](CCCCN)C(=O)N[C@@H](CC(C)C)C(=O)N[C@@H](CC(C)C)C(=O)N[C@@H](CCC(N)=O)C(=O)N[C@@H](CC(=O)O)C(=O)N[C@H](C(=O)N[C@@H](CCSC)C(=O)N[C@@H](CO)C(=O)N[C@@H](CCCN=C(N)N)C(N)=O)[C@@H](C)CC)C(C)C)[C@@H](C)O`, for which the Activity in the test with Rattus norvegicus [2] was 221%; in the test with Rattus norvegicus [6], 2397 ng/mL; in the test with Rattus norvegicus [8], 1296 ng/mL.
Take `CC[C@H](C)[C@H](NC(=O)[C@H](C)NC(=O)[C@H](CC(=O)O)NC(=O)[C@@H](C)NC(=O)[C@@H](Cc1ccc(O)cc1)NC(C)=O)C(=O)N[C@@H](Cc1ccccc1)C(=O)N[C@H](C(=O)N[C@@H](CC(N)=O)C(=O)N[C@@H](CO)C(=O)N[C@@H](Cc1ccc(O)cc1)C(=O)N[C@@H](CCCN=C(N)N)C(=O)N[C@@H](CCCCN)C(=O)N[C@H](C(=O)N[C@@H](CC(C)C)C(=O)NCC(=O)N[C@@H](CCC(N)=O)C(=O)N[C@@H](CC(C)C)C(=O)N[C@@H](CO)C(=O)N[C@@H](C)C(=O)N[C@@H](CCCN=C(N)N)C(=O)N[C@@H](CCCCN)C(=O)N[C@@H](CC(C)C)C(=O)N[C@@H](CC(C)C)C(=O)N[C@@H](CCC(N)=O)C(=O)N[C@@H](CC(=O)O)C(=O)N[C@H](C(=O)N[C@@H](CCSC)C(=O)N[C@@H](CO)C(=O)N[C@@H](CCCN=C(N)N)C(N)=O)[C@@H](C)CC)C(C)C)[C@@H](C)O` (stereo in doubt; 4): the results for the Activity with Rattus norvegicus [2], in the test with Rattus norvegicus [9] and in the test with Rattus norvegicus [7] were 110%, 2234 ng/mL and 805 ng/mL, respectively.
In the case of `CC[C@H](C)[C@H](NC(=O)[C@H](C)NC(=O)[C@H](CC(=O)O)NC(=O)[C@@H](C)NC(=O)[C@@H](Cc1ccc(O)cc1)NC(C)=O)C(=O)N[C@@H](Cc1ccccc1)C(=O)N[C@H](C(=O)N[C@@H](CC(N)=O)C(=O)N[C@@H](CO)C(=O)N[C@@H](Cc1ccc(O)cc1)C(=O)N[C@@H](CCCN=C(N)N)C(=O)N[C@@H](CCCCN)C(=O)N[C@H](C(=O)N[C@@H](CC(C)C)C(=O)NCC(=O)N[C@@H](CCC(N)=O)C(=O)N[C@@H](CC(C)C)C(=O)N[C@@H](CO)C(=O)N[C@@H](C)C(=O)N[C@@H](CCCN=C(N)N)C(=O)N[C@@H](CCCCN)C(=O)N[C@@H](CC(C)C)C(=O)N[C@@H](CC(C)C)C(=O)N[C@@H](CCC(N)=O)C(=O)N[C@@H](CC(=O)O)C(=O)N[C@H](C(=O)N[C@@H](CCSC)C(=O)N[C@@H](CO)C(=O)N[C@@H](CCCN=C(N)N)C(N)=O)[C@@H](C)CC)C(C)C)[C@@H](C)O` (stereo in doubt; 7), the Activity worked out at 328 ng/mL in the test on Rattus norvegicus [9] and 213 ng/mL with Rattus norvegicus [7].
Regarding `CC[C@H](C)[C@H](NC(=O)[C@H](C)NC(=O)[C@H](CC(=O)O)NC(=O)[C@@H](C)NC(=O)[C@@H](Cc1ccc(O)cc1)NC(C)=O)C(=O)N[C@@H](Cc1ccccc1)C(=O)N[C@H](C(=O)N[C@@H](CC(N)=O)C(=O)N[C@@H](CO)C(=O)N[C@@H](Cc1ccc(O)cc1)C(=O)N[C@@H](CCCN=C(N)N)C(=O)N[C@@H](CCCCN)C(=O)N[C@H](C(=O)N[C@@H](CC(C)C)C(=O)NCC(=O)N[C@@H](CCC(N)=O)C(=O)N[C@@H](CC(C)C)C(=O)N[C@@H](CO)C(=O)N[C@@H](C)C(=O)N[C@@H](CCCN=C(N)N)C(=O)N[C@@H](CCCCN)C(=O)N[C@@H](CC(C)C)C(=O)N[C@@H](CC(C)C)C(=O)N[C@@H](CCC(N)=O)C(=O)N[C@@H](CC(=O)O)C(=O)N[C@H](C(=O)N[C@@H](CCSC)C(=O)N[C@@H](CO)C(=O)N[C@@H](CCCN=C(N)N)C(N)=O)[C@@H](C)CC)C(C)C)[C@@H](C)O` (stereo in doubt; 13), the Activity worked out at 3504 ng/mL in the test on Rattus norvegicus [10], 1297% with Rattus norvegicus [2] and 1329 ng/mL in the test with Rattus norvegicus [11].
On to `CC[C@H](C)[C@H](NC(=O)[C@H](C)NC(=O)[C@H](CC(=O)O)NC(=O)[C@@H](C)NC(=O)[C@@H](Cc1ccc(O)cc1)NC(C)=O)C(=O)N[C@@H](Cc1ccccc1)C(=O)N[C@H](C(=O)N[C@@H](CC(N)=O)C(=O)N[C@@H](CO)C(=O)N[C@@H](Cc1ccc(O)cc1)C(=O)N[C@@H](CCCN=C(N)N)C(=O)N[C@@H](CCCCN)C(=O)N[C@H](C(=O)N[C@@H](CC(C)C)C(=O)NCC(=O)N[C@@H](CCC(N)=O)C(=O)N[C@@H](CC(C)C)C(=O)N[C@@H](CO)C(=O)N[C@@H](C)C(=O)N[C@@H](CCCN=C(N)N)C(=O)N[C@@H](CCCCN)C(=O)N[C@@H](CC(C)C)C(=O)N[C@@H](CC(C)C)C(=O)N[C@@H](CCC(N)=O)C(=O)N[C@@H](CC(=O)O)C(=O)N[C@H](C(=O)N[C@@H](CCSC)C(=O)N[C@@H](CO)C(=O)N[C@@H](CCCN=C(N)N)C(N)=O)[C@@H](C)CC)C(C)C)[C@@H](C)O` (stereo in doubt; 12), for which the Activity in the test on Rattus norvegicus [12] worked out at 2386 ng/mL; with Rattus norvegicus [2], 3817%; in the test on Rattus norvegicus [13], 1235 ng/mL.
